Consider 35 molecules from ChEMBL document CHEMBL3046131, “Synthesis and quantitative structure-activity relationship (QSAR) study of novel isoxazoline and oxime derivatives of podophyllotoxin as insecticidal agents” (2012).

What all share (type): functional
Assay [1] has as its system Mythimna separata. Put plainly: Insecticidal activity against pre-third-instar larvae of Mythimna separata (Oriental armyworm) in wheat leaves at 1 mg/mL after 20 days by leaf-dipping method. The conditions noted are these: 480 h. The essentials:
(§1)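 Compounds dissolved in acetone at 1 mg/mL. Fresh wheat leaves dipped 3 s, then dried at room conditions. Acetone-only leaves served as blank control and toosendanin as positive control. Ten larvae per dish fed treated leaves, replenished when consumed, for 48 h. Untreated fresh leaves were then given until adult emergence. Held at 25 ± 2 °C, 65−80% RH, 12 h/12 h light/dark. Activity calculated by formula.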

Assay [2] relates to Mythimna separata. Put plainly: Insecticidal activity against pre-third-instar larvae of Mythimna separata (Oriental armyworm) in wheat leaves at 1 mg/mL after 5 days by leaf-dipping method. The conditions noted are these: 120 h. Summed up: as §1
Assay [3] concerns Mythimna separata. Put plainly: Insecticidal activity against pre-third-instar larvae of Mythimna separata (Oriental armyworm) in wheat leaves at 1 mg/mL after 33 days by leaf-dipping method. The conditions noted are these: 792 h. The essentials: as §1

Each structure is given as a SMILES string.

On to `COc1cc([C@@H]2c3cc4c(cc3/C(=N/OS(=O)(=O)c3ccc(Cl)c([N+](=O)[O-])c3)[C@H]3COC(=O)[C@@H]23)OCO4)cc(OC)c1OC`, for which the mortality at 1000 µg/mL came to 3.5% with Mythimna separata [1], 0% in the assay on Mythimna separata [2] and 13.8% with Mythimna separata [3].

On to `CCCCCCCCOC(=O)[C@@H]1[C@H](c2cc(OC)c(OC)c(OC)c2)c2cc3c(cc2C2=NOC[C@H]21)OCO3`, for which the mortality at 1000 µg/mL in the assay on Mythimna separata [1] was found to be 34.5%; with Mythimna separata [2] it was 30%; with Mythimna separata [3] it was 37.9%.

On to `COc1cc([C@@H]2c3cc4c(cc3/C(=N/OS(C)(=O)=O)[C@H]3COC(=O)[C@@H]23)OCO4)cc(OC)c1OC`, for which the mortality at 1000 µg/mL with Mythimna separata [1] turned out to be 17.2%; with Mythimna separata [2], 0%; with Mythimna separata [3], 24.1%.

For the molecule `CCCCOC(=O)[C@@H]1[C@H](c2cc(OC)c(OC)c(OC)c2)c2cc3c(cc2C2=NOC[C@H]21)OCO3`, the mortality at 1000 µg/mL with Mythimna separata [1] came to 34.5%; with Mythimna separata [2], 23.3%; in the assay with Mythimna separata [3] it was 58.6%.

Consider `COc1cc([C@@H]2c3cc4c(cc3/C(=N/OS(=O)(=O)c3ccc(Cl)cc3)[C@H]3COC(=O)[C@@H]23)OCO4)cc(OC)c1OC`, for which the mortality at 1000 µg/mL in the assay on Mythimna separata [1] turned out to be 37.9%; in the assay with Mythimna separata [2] it was 26.7%; in the assay on Mythimna separata [3], 55.2%.

In the case of `COc1cc([C@@H]2c3cc4c(cc3C(=O)[C@H]3COC(=O)[C@H]23)OCO4)cc(OC)c1OC` [PODOPHYLLOTOXONE], the mortality at 1000 µg/mL in the assay on Mythimna separata [1] came out at 3.5%; in the assay with Mythimna separata [2], 6.7%; in the assay on Mythimna separata [3] it was 17.2%.

With `COc1cc([C@@H]2c3cc4c(cc3C3=NOC[C@H]3[C@@H]2C(=O)OCc2cccc(F)c2)OCO4)cc(OC)c1OC`, the mortality at 1000 µg/mL was found to be 34.5% in the assay with Mythimna separata [1], 23.3% in the assay with Mythimna separata [2] and 34.5% in the assay on Mythimna separata [3].

As to `COc1cc([C@@H]2c3cc4c(cc3C3=NOC[C@H]3[C@@H]2C(=O)OCc2ccc([N+](=O)[O-])cc2)OCO4)cc(OC)c1OC`, the mortality at 1000 µg/mL in the assay with Mythimna separata [1] was 24.1%; in the assay on Mythimna separata [2], 23.3%; with Mythimna separata [3], 27.6%.

Regarding `COc1cc([C@@H]2c3cc4c(cc3C(=O)[C@H]3COC(=O)[C@@H]23)OCO4)cc(OC)c1OC` [PICROPODOPHYLLONE], the mortality at 1000 µg/mL in the assay with Mythimna separata [1] stood at 20.7%; in the assay on Mythimna separata [3] it was 27.6%.

With `COc1ccc(C(=O)OC[C@@H]2[C@H](c3cc(OC)c(OC)c(OC)c3)c3cc4c(cc3C3=NOC[C@H]32)OCO4)cc1`, the results for the mortality at 1000 µg/mL in the assay on Mythimna separata [1], in the assay on Mythimna separata [2] and in the assay on Mythimna separata [3] were 13.8%, 6.7% and 37.9%, respectively.

Take `CC(=O)O[C@@H]1C[C@H](O)[C@@]23CO[C@@H](O)[C@]1(C)[C@@H]2C[C@@H](O)[C@]1(C)[C@@H]3C(=O)[C@H](OC(C)=O)[C@@]2(C)[C@H](c3ccoc3)C[C@H]3O[C@]321` [TOOSENDANIN]: the mortality at 1000 µg/mL was 13.8% with Mythimna separata [1], 6.7% in the assay with Mythimna separata [2] and 44.8% with Mythimna separata [3].

Take `COc1cc([C@@H]2c3cc4c(cc3C3=NOC[C@H]3[C@@H]2COC(=O)c2ccc([N+](=O)[O-])cc2)OCO4)cc(OC)c1OC`: the mortality at 1000 µg/mL stood at 37.9% in the assay on Mythimna separata [1], 26.7% with Mythimna separata [2] and 58.6% with Mythimna separata [3].

As to `COc1cc([C@@H]2c3cc4c(cc3/C(=N/OS(=O)(=O)c3cccc([N+](=O)[O-])c3)[C@H]3COC(=O)[C@@H]23)OCO4)cc(OC)c1OC`, the mortality at 1000 µg/mL in the assay on Mythimna separata [1] was found to be 3.5%; with Mythimna separata [2] it was 0%; in the assay on Mythimna separata [3], 13.8%.

Regarding `COc1ccc(COC(=O)[C@@H]2[C@H](c3cc(OC)c(OC)c(OC)c3)c3cc4c(cc3C3=NOC[C@H]32)OCO4)cc1`, the mortality at 1000 µg/mL was found to be 37.9% with Mythimna separata [1], 26.7% in the assay with Mythimna separata [2] and 44.8% in the assay with Mythimna separata [3].

Turning to `COc1ccc(S(=O)(=O)O/N=C2/c3cc4c(cc3[C@@H](c3cc(OC)c(OC)c(OC)c3)[C@@H]3C(=O)OC[C@H]23)OCO4)cc1`, the mortality at 1000 µg/mL with Mythimna separata [1] worked out at 3.5%; with Mythimna separata [2], 0%; with Mythimna separata [3] it was 24.1%.

Turning to `CCc1ccc(S(=O)(=O)O/N=C2/c3cc4c(cc3[C@@H](c3cc(OC)c(OC)c(OC)c3)[C@@H]3C(=O)OC[C@H]23)OCO4)cc1`, the mortality at 1000 µg/mL in the assay on Mythimna separata [1] was found to be 17.2%; in the assay on Mythimna separata [2] it was 3.3%; in the assay with Mythimna separata [3], 27.6%.

Turning to `COc1cc([C@@H]2c3cc4c(cc3/C(=N\O)[C@H]3COC(=O)[C@H]23)OCO4)cc(OC)c1OC`, the mortality at 1000 µg/mL in the assay on Mythimna separata [1] is 24.1%; in the assay with Mythimna separata [2] it was 10%; in the assay on Mythimna separata [3], 34.5%.

As for `COc1cc([C@@H]2c3cc4c(cc3C3=NOC[C@H]3[C@@H]2CO)OCO4)cc(OC)c1OC` [ISOXAZOLOPODOPHYLLOL], the mortality at 1000 µg/mL worked out at 20.7% with Mythimna separata [1], 20% in the assay with Mythimna separata [2] and 37.9% with Mythimna separata [3].

With `COc1cc([C@@H]2c3cc4c(cc3C3=NOC[C@H]3[C@@H]2COC(=O)c2ccccc2)OCO4)cc(OC)c1OC`, the figures for the mortality at 1000 µg/mL in the assay with Mythimna separata [1], in the assay with Mythimna separata [2] and in the assay on Mythimna separata [3] were 27.6%, 26.7% and 41.4%, respectively.

As for `COc1cc([C@@H]2c3cc4c(cc3C3=NOC[C@H]3[C@@H]2COC(=O)Cc2ccccc2)OCO4)cc(OC)c1OC`, the mortality at 1000 µg/mL came out at 6.9% in the assay on Mythimna separata [1], 6.7% in the assay on Mythimna separata [2] and 20.7% in the assay with Mythimna separata [3].

For `COc1cc([C@@H]2c3cc4c(cc3C3=NOC[C@H]3[C@@H]2C(=O)O)OCO4)cc(OC)c1OC`, the results for the mortality at 1000 µg/mL with Mythimna separata [1], with Mythimna separata [2] and in the assay with Mythimna separata [3] were 31%, 20% and 41.4%, respectively.

`COc1cc([C@@H]2c3cc4c(cc3C3=NOC[C@H]3[C@@H]2COC=O)OCO4)cc(OC)c1OC`: the mortality at 1000 µg/mL in the assay with Mythimna separata [1] was 10.3%; in the assay with Mythimna separata [2], 0%; with Mythimna separata [3], 24.1%.

`COc1cc([C@@H]2c3cc4c(cc3/C(=N/OS(=O)(=O)c3ccccc3)[C@H]3COC(=O)[C@@H]23)OCO4)cc(OC)c1OC`: the values for the mortality at 1000 µg/mL with Mythimna separata [1], with Mythimna separata [2] and in the assay with Mythimna separata [3] were 6.9%, 0% and 24.1%, respectively.

For `COc1cc([C@@H]2c3cc4c(cc3[C@H](O)[C@H]3COC(=O)[C@H]23)OCO4)cc(OC)c1OC` [PODOFILOX], the mortality at 1000 µg/mL was found to be 10.3% with Mythimna separata [1], 3.3% in the assay with Mythimna separata [2] and 37.9% with Mythimna separata [3].

In the case of `COc1cc([C@@H]2c3cc4c(cc3/C(=N/OS(=O)(=O)c3ccc(C)cc3)[C@H]3COC(=O)[C@@H]23)OCO4)cc(OC)c1OC`, the mortality at 1000 µg/mL is 34.5% with Mythimna separata [1], 20% with Mythimna separata [2] and 44.8% with Mythimna separata [3].

As to `CCCCNC(=O)[C@@H]1[C@H](c2cc(OC)c(OC)c(OC)c2)c2cc3c(cc2C2=NOC[C@H]21)OCO3`, the results for the mortality at 1000 µg/mL in the assay with Mythimna separata [1], with Mythimna separata [2] and with Mythimna separata [3] were 0%, 0% and 10.3%, respectively.

`CCCCCCCC(=O)OC[C@@H]1[C@H](c2cc(OC)c(OC)c(OC)c2)c2cc3c(cc2C2=NOC[C@H]21)OCO3`: the mortality at 1000 µg/mL in the assay on Mythimna separata [1] came out at 6.9%; in the assay on Mythimna separata [2], 0%; in the assay on Mythimna separata [3], 17.2%.

As to `COc1cc([C@@H]2c3cc4c(cc3/C(=N/OS(=O)(=O)c3ccc(Br)cc3)[C@H]3COC(=O)[C@@H]23)OCO4)cc(OC)c1OC`, the mortality at 1000 µg/mL with Mythimna separata [1] turned out to be 10.3%; in the assay with Mythimna separata [2], 0%; with Mythimna separata [3], 27.6%.

Consider `COc1cc([C@@H]2c3cc4c(cc3C3=NOC[C@H]3[C@@H]2C(=O)OCc2ccccc2)OCO4)cc(OC)c1OC`, for which the mortality at 1000 µg/mL in the assay with Mythimna separata [1] was 31%; in the assay with Mythimna separata [2] it was 23.3%; with Mythimna separata [3] it was 37.9%.

Take `CCOC(=O)[C@@H]1[C@H](c2cc(OC)c(OC)c(OC)c2)c2cc3c(cc2C2=NOC[C@H]21)OCO3`: the mortality at 1000 µg/mL came out at 31% in the assay on Mythimna separata [1], 20% in the assay with Mythimna separata [2] and 44.8% with Mythimna separata [3].

In the case of `CCCC(=O)OC[C@@H]1[C@H](c2cc(OC)c(OC)c(OC)c2)c2cc3c(cc2C2=NOC[C@H]21)OCO3`, the mortality at 1000 µg/mL with Mythimna separata [1] is 13.8%; in the assay with Mythimna separata [2] it was 6.7%; in the assay on Mythimna separata [3] it was 34.5%.

As to `COc1cc([C@@H]2c3cc4c(cc3C3=NOC[C@H]3[C@@H]2COC(=O)c2cccc(F)c2)OCO4)cc(OC)c1OC`, the figures for the mortality at 1000 µg/mL with Mythimna separata [1], in the assay on Mythimna separata [2] and in the assay on Mythimna separata [3] were 34.5%, 23.3% and 55.2%, respectively.

In the case of `COC(=O)[C@@H]1[C@H](c2cc(OC)c(OC)c(OC)c2)c2cc3c(cc2C2=NOC[C@H]21)OCO3`, the figures for the mortality at 1000 µg/mL in the assay on Mythimna separata [1], in the assay on Mythimna separata [2] and in the assay on Mythimna separata [3] were 31%, 23.3% and 41.4%, respectively.

As to `COc1cc([C@@H]2c3cc4c(cc3/C(=N/O)[C@H]3COC(=O)[C@@H]23)OCO4)cc(OC)c1OC`, the results for the mortality at 1000 µg/mL in the assay on Mythimna separata [1], in the assay on Mythimna separata [2] and in the assay on Mythimna separata [3] were 6.9%, 0% and 17.2%, respectively.

`COc1cc([C@@H]2c3cc4c(cc3C3=NOC[C@H]3[C@@H]2C(=O)OCCc2ccccc2)OCO4)cc(OC)c1OC`: the mortality at 1000 µg/mL in the assay on Mythimna separata [1] was found to be 27.6%; with Mythimna separata [2] it was 20%; in the assay on Mythimna separata [3] it was 41.4%.

As usually defined, the mortality is the share of the test organisms that died.
